# Tests used:
# Trypanosoma cruzi [1] = assay: Trypanosomicidal activity against axenic epimastigote stage of Trypanosoma cruzi Tulahuen 2 assessed as growth inhibition; type: functional, organism-based
# Outline: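 Tulahuen 2 epimastigotes grown axenically at 28 °C in BHI-tryptose with 5% FCS, harvested late log phase, 3×10^6/mL in 24-well plates. Compound added from DMSO stock (≤1% DMSO). Growth as A590 at day 0 and day 5; % inhibition from blank-corrected absorbances; ID50 = concentration halving absorbance relative to untreated controls.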
# Trypanosoma cruzi [2] = assay: Trypanosomicidal activity against amastigote stage of Trypanosoma cruzi Tulahuen C4 transfected with beta-D-galactosidase infected in african green monkey Vero cells assessed as growth inhibition incubated 5 days prior to beta-D-galactopyranoside addition measured after 4 to 5 hrs by colorimetric assay; type: functional, organism-based
# Outline: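 VERO monolayer in phenol red-free RPMI 1640 with 10% FCS, infected with 5×10^4 LacZ-transfected Tulahuen C4 trypomastigotes/well, 24 h at 37 °C, 5% CO2. Compounds added for 5 days. CPRG substrate added, 4–5 h at 37 °C, A570. Actives (>50% inhibition) retested in duplicate at 10.0–0.16; IC50 by logarithmic regression versus untreated control.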
# [3] = Cytotoxicity against mouse J774.1 cells assessed as cell viability after 48 hrs by MTT assay; type: cell-based; details: J774.1, 48 h
# Outline: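 J774.1 macrophages in DMEM with 4 mM L-glutamine and 10% heat-inactivated FCS, 5×10^4 cells/well, attached 48 h at 37 °C, 5% CO2. Exposed 48 h to compounds (12.5–400.0 µM) or vehicle. MTT 0.1 mg/mL final, 3 h at 37 °C; formazan dissolved in DMSO/glycine buffer pH 10.5, A560. IC50 by linear regression versus solvent control.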
# [4] = tested on: Mycobacterium tuberculosis; assay: Antimycobacterial activity against Mycobacterium tuberculosis H37Rv assessed as growth inhibition after 5 days by MTT assay; type: functional; details: 120 h
# Outline: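 MTB inoculum made from 20–30-day slant growth in Tween 80/0.2% BSA, adjusted to McFarland No. 1, then diluted in 7H9GC broth (Middlebrook 7H9, glycerol, Casitone, OADC). Final inoculum about 1.2 × 10^6 CFU/mL. Compounds taken from DMSO stock to final 0.4–25 in broth, with a DMSO control. Plates run 5 days at 37 °C, then tetrazolium (MTT)–Tween 80 added for a further 24 h at 37 °C. Read-out is MIC.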
# [5] = Selectivity index, ratio of IC50 for mouse J774.1 cells to MIC for Mycobacterium tuberculosis H37Rv; type: functional
# Outline: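 Cytotoxicity: J774.1 macrophages in DMEM with 4 mM L-glutamine and 10% heat-inactivated FCS, seeded at 5 × 10^4/well, attached 48 h at 37 °C, 5% CO2. Exposed 48 h to 12.5–400.0 µM compound or vehicle. MTT at 0.1 mg/mL final for 3 h, formazan dissolved in DMSO/glycine buffer pH 10.5, A560 read. IC50 by linear regression, divided by the MIC against the same MTB strain.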
# [6] = Selectivity index, ratio of IC50 for mouse J774.1 cells to IC50 for amastigote stage of Trypanosoma cruzi Tulahuen C4; type: toxicity; details: read-out: Ratio IC50
# Leishmania amazonensis = assay: Leishmanicidal activity against axenic amastigote stage of Leishmania amazonensis MHOM/BR/76/LTB-012 assessed as growth inhibition after 72 hrs by MTT assay; type: functional, organism-based; details: MHOM/BR/76/LTB-012, 72 h
# Outline: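 L. amazonensis axenic amastigotes (MHOM/BR/76/LTB-012), weekly passages in MAA/20 at 32 °C, 5% CO2. Seeded in 96-well plates; compounds in DMSO at 100 to 1 final, 72 h. MTT added for 4 h, stopped with 50% isopropanol–10% SDS, 30 min agitation at room temperature, A570. Triplicate; % inhibition versus control, IC50 from several concentrations.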
# [7] = Selectivity index, ratio of IC50 for mouse J774.1 cells to IC50 for axenic amastigote stage of Leishmania amazonensis MHOM/BR/76/LTB-012; type: toxicity; details: read-out: Ratio IC50
# Plasma = assay: Metabolic stability in human plasma at pH 3 at 40 uM after 3 hrs; type: ADME, cell-free; details: pH 3, 3 h
# [8] = Aqueous stability of the compound in Tris.HCl buffer at pH 7.4 at 1 mM after 24 hrs by spectrophotometric analysis; type: physicochemical; details: pH 7.4, 24 h, 1000 µM
# Outline: (§1)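 Compound from DMSO stock, 1 mM final in aqueous buffer (KCl·HCl pH 2, acetate pH 5, Tris·HCl pH 7.4 or 8.3), incubated 37 °C for 24 h. Absorbance spectrum 250–450 nm compared with a freshly prepared, unincubated solution. TLC of ethyl acetate extracts to confirm or exclude decomposition products.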
# [9] = Aqueous stability of the compound in Tris.HCl buffer at pH 8.3 at 1 mM after 24 hrs by spectrophotometric analysis; type: physicochemical; details: pH 8.3, 24 h, 1000 µM; outline: as §1
# [10] = Aqueous stability of the compound in acetate buffer at pH 5 at 1 mM after 24 hrs by spectrophotometric analysis; type: physicochemical; details: pH 5, 24 h, 1000 µM; outline: as §1
# [11] = Aqueous stability of the compound in KCl.HCl buffer at pH 2 at 1 mM after 24 hrs by spectrophotometric analysis; type: physicochemical; details: pH 2, 24 h, 1000 µM; outline: as §1
# [12] = Selectivity index, ratio of IC50 for african green monkey Vero cells to IC50 for amastigote stage of Trypanosoma cruzi Tulahuen C4; type: toxicity, cell-based; details: read-out: Ratio IC50
Compound,IC50 (Trypanosoma cruzi [1]) [µM],IC50 (Trypanosoma cruzi [2]) [µM],IC50 [3] [µM],MIC [4] [µM],Selectivity Index [5],further results
Cc1c(/C=N/NC(=O)c2cccnc2)no[n+]1[O-],> 150,> 40.5,> 400,> 101,,
COC(=O)c1no[n+]([O-])c1C,> 50,> 62.3,,,,
O=C(N/N=C/c1c(-c2ccccc2)no[n+]1[O-])c1cnn(-c2ccccc2)c1,> 150,> 26.7,41.7,> 66.8,<0.6,
CC(=O)Nc1ccc(/C=N/NC(=O)c2no[n+]([O-])c2C)cc1,> 150,> 33,235,> 82.5,<3,
Cc1c(C(=O)N/N=C/c2ccccc2O)no[n+]1[O-],39.8,> 38.7,246,> 95.4,<3,selectivity ratio [6]: < 6
Cc1c(C(=O)N/N=C/c2c(-c3ccccc3)no[n+]2[O-])no[n+]1[O-],25.1,> 30.3,> 400,> 75.8,,
Cc1c(C(=O)N/N=C/c2cccc(O)c2)no[n+]1[O-],> 150,> 38.2,> 400,> 95.4,,IC50 (Leishmania amazonensis): 4.5 µM; selectivity ratio [7]: > 89
Cc1c(/C=N/NC(=O)c2ccc3c(c2)OCO3)no[n+]1[O-],> 150,> 34.5,132,> 86.2,<1.5,IC50 (Leishmania amazonensis): 3.3 µM; selectivity ratio [6]: < 1.5; selectivity ratio [7]: 40
Cc1[nH]cnc1C(=O)N/N=C/c1c(-c2ccccc2)no[n+]1[O-],> 150,> 32.1,> 400,> 80.1,,
O=C(N/N=C/c1ccc2no[n+]([O-])c2c1)c1cccnc1,35.5,> 35.3,31,44.2,0.7,selectivity ratio [6]: < 0.9; Stability (Plasma): Stable; Stability [8]: Stable; Stability [9]: Stable; Stability [10]: Stable; Stability [11]: Stable
Cc1c(C(=O)N/N=C/c2ccc(Br)cc2)no[n+]1[O-],> 150,> 29.6,162,> 74,<2,selectivity ratio [6]: < 5
NNC(=O)c1ccncc1 [ISONIAZID],> 150,,> 400,0.4,>1000,
Cc1c(C(=O)N/N=C/c2ccccn2)no[n+]1[O-],> 150,> 40.5,> 400,> 101,,
Cc1c(C(=O)N/N=C/c2ccc([N+](=O)[O-])s2)no[n+]1[O-],50,> 33.7,> 400,42.1,>10,
O=C(N/N=C/c1ccc2nonc2c1)c1cccnc1,> 150,> 37.5,209,> 93.6,<2,selectivity ratio [6]: < 5.5
Cc1c(C(=O)N/N=C/c2ccc3no[n+]([O-])c3c2)no[n+]1[O-],> 150,> 32.9,> 400,82.2,>5,
Cc1c(/C=N/NC(=O)c2no[n+]([O-])c2C)no[n+]1[O-],81.3,> 37.5,> 400,> 93.6,,
Cc1nc2ccccn2c1C(=O)N/N=C/c1no[n+]([O-])c1C,> 150,> 33.3,> 400,> 83.3,,IC50 (Leishmania amazonensis): 12.6 µM; selectivity ratio [7]: > 32
Cc1c(C(=O)N/N=C/c2ccc(N(C)C)cc2)no[n+]1[O-],> 150,> 34.6,129,> 86.5,<1.5,selectivity ratio [6]: < 3
NNC(=O)c1cccnc1 [NICOTINIC ACID HYDRAZIDE],> 150,> 73,,,,

Compound,IC50 (Trypanosoma cruzi [1]) [µM],IC50 (Trypanosoma cruzi [2]) [µM],IC50 [3] [µM],MIC [4] [µM],Selectivity Index [5],further results
COc1ccc(/C=N/NC(=O)c2no[n+]([O-])c2C)cc1O,,,> 400,> 85.6,,IC50 (Leishmania amazonensis): 8.3 µM; selectivity ratio [7]: > 48
Cc1c(C(=O)N/N=C/c2ccc(C(F)(F)F)cc2)no[n+]1[O-],> 150,> 31.9,> 400,> 79.6,,
CC1CS(=O)(=O)CCN1/N=C/c1ccc([N+](=O)[O-])o1 (stereo not given) [NIFURTIMOX],,10.4,,,,selectivity ratio [12]: 7.7; selectivity ratio [6]: 27
Cc1[nH]cnc1C(=O)N/N=C/c1no[n+]([O-])c1C,> 150,> 40,> 400,> 100,,
COc1cc(/C=N/NC(=O)c2no[n+]([O-])c2C)cc(OC)c1OC,,,> 300,> 74.4,,
O=C(N/N=C/c1ccc2nonc2c1)c1ccncc1,> 150,> 37.5,> 400,> 93.6,,
Cc1c(C(=O)N/N=C/c2ccc3c(c2)OCO3)no[n+]1[O-],> 150,> 34.5,> 400,> 86.2,,
Cc1c(C(=O)N/N=C/c2ccccc2)no[n+]1[O-],151,> 40.7,> 400,> 102,,
O=C(N/N=C/c1c(-c2ccccc2)no[n+]1[O-])c1cccnc1,58.9,> 32.4,195,40.5,5,selectivity ratio [6]: < 6
NNC(=O)c1cnn(-c2ccccc2)c1,,> 49.5,,,,
Cc1c(/C=N/NC(=O)c2cnn(-c3ccccc3)c2)no[n+]1[O-],> 150,> 32.1,295,> 80.1,<4,
Cc1c(C(=O)NN)no[n+]1[O-],> 50,> 62.3,,,,
NNC(=O)c1ccc2c(c1)OCO2,> 150,> 55.6,,,,
Cc1nc2ccccn2c1C(=O)NN,> 150,> 52.6,,,,IC50 (Leishmania amazonensis): 29.8 µM; selectivity ratio [7]: > 13
Cc1c(C(=O)N/N=C/c2ccc(C(=O)O)cc2)no[n+]1[O-],> 150,> 34.5,> 300,> 86.2,,
Cc1c(C(=O)N/N=C/c2ccco2)no[n+]1[O-],> 150,> 42.4,> 400,> 106,,
Cc1c(C(=O)N/N=C/c2ccc([N+](=O)[O-])cc2)no[n+]1[O-],> 150,> 34.4,> 300,> 85.9,,IC50 (Leishmania amazonensis): 7.9 µM; selectivity ratio [7]: > 38
COc1ccc(/C=N/NC(=O)c2no[n+]([O-])c2C)cc1OC,,,> 400,> 81.6,,
Cc1nc2ccccn2c1C(=O)N/N=C/c1ccc2no[n+]([O-])c2c1,> 150,> 30.9,141,77.2,1.8,selectivity ratio [6]: < 4
Cc1c(C(=O)N/N=C/c2ccc([N+](=O)[O-])o2)no[n+]1[O-],50.1,> 35.6,68,44.5,1.5,selectivity ratio [6]: < 2

# — ChEMBL document CHEMBL2331334, “Hybrid furoxanyl N-acylhydrazone derivatives as hits for the development of neglected diseases drug candidates” (Eur J Med Chem, 2013)
